Assay results taken from ChEMBL document CHEMBL1133675, “New substituted 1-(2,3-dihydrobenzo[1, 4]dioxin-2-ylmethyl)piperidin-4-yl derivatives with alpha(2)-adrenoceptor antagonist activity” (J Med Chem, 2000).
pIC50: −log10 of the molar value. The source made the active and inactive calls. Unless noted, the calls are words filed in the database; no cut-off is given here.

Columns and labels:
Mus musculus [1] = test: In vivo antagonism of guanabenz-induced hypothermia in mice after intraperitoneal administration; type: functional; conditions: ip
In short: (§1)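 Male NMRI mice, 30-32 g, 5 per dose; test drug or vehicle given ip, then 5 min later guanabenz 1 mg/kg ip. Rectal temperature read by thermistor probe 25 min after guanabenz. Inhibition means temperature > 36 °C. […] Active dose range = doses inhibiting in more than 80% of animals.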

D(2) dopamine receptor = D(2) dopamine receptor (Rattus norvegicus, UniProt P61169); test: In vitro inhibition of specific binding of [3H]-YM 09151-2 to Dopamine receptor D2 site in rat striatal tissue.; type: tissue-based, Striatum
Mus musculus [2] = test: In vivo antagonism of guanabenz-induced hypothermia in mice after peroral administration at a dose of 10-40 mg/kg; type: functional; conditions: po
In short: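 Male NMRI mice (30-32 g) dosed by oral gavage with drug or vehicle; 35 min later, guanabenz 1 mg/kg ip. Rectal temperature was taken 25 min after guanabenz with a thermistor probe. Inhibition meant temperature > 36 °C. Five mice were used per dose. The active dose range is the doses inhibiting hypothermia in more than 80% of animals.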

[3] = biological target: T1, Adrenergic receptor alpha-2 (Rattus norvegicus, UniProt P22086+P19328+P22909); test: In vitro inhibition of binding of [3H]-RX-821002 to alpha-2 adrenergic receptor site in rat brain membranes.; type: cell membranes
T1 sequence (P22086 whole entry): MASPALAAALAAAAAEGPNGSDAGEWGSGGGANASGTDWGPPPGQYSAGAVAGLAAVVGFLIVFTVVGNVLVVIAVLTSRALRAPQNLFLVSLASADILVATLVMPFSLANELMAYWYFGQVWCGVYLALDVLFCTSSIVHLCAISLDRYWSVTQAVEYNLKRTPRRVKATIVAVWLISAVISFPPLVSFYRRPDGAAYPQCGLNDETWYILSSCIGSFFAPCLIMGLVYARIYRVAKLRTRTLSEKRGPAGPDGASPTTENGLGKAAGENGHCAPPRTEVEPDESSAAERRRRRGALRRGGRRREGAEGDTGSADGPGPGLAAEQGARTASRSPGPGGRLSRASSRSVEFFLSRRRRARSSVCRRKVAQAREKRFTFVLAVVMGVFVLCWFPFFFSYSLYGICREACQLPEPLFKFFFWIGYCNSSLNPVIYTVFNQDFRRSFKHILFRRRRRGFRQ
T1 sequence (P19328 whole entry): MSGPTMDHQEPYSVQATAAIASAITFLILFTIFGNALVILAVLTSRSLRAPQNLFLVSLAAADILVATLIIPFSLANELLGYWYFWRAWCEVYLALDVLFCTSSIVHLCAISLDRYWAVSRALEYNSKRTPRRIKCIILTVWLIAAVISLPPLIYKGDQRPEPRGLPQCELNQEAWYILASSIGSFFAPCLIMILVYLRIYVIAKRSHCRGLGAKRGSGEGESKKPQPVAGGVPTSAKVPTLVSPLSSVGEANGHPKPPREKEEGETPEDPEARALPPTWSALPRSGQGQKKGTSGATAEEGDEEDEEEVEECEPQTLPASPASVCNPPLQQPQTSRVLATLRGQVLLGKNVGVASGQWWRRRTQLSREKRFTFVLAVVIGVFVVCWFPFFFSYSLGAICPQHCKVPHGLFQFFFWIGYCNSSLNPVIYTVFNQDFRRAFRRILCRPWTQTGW
T1 sequence (P22909 whole entry): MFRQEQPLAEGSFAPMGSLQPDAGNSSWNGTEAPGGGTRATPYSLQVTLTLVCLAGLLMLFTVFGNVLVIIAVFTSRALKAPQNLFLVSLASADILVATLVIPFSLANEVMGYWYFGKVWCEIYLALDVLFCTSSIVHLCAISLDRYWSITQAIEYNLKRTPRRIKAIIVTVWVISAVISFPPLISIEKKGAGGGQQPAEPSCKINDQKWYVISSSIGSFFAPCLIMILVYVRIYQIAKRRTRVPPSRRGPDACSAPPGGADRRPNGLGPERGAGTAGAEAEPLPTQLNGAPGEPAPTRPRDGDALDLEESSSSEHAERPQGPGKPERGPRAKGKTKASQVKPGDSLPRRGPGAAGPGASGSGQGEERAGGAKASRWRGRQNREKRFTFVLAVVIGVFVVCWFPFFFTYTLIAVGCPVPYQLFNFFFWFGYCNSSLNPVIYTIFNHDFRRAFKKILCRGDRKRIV

Mus musculus [4] = test: In vivo antagonism of guanabenz-induced hypothermia in mice after intraperitoneal administration at a dose of 2.5-10 mg/kg; type: functional; conditions: ip
In short: (§2)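 Male NMRI mice, 30-32 g, 5 per dose; test drug or vehicle given ip, then 5 min later guanabenz 1 mg/kg ip. Rectal temperature read by thermistor probe 25 min after guanabenz. Inhibition means temperature > 36 °C. Active dose range = doses inhibiting in more than 80% of animals.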

[5] = biological target: T2, Adrenergic receptor alpha-1 (Rattus norvegicus, UniProt P15823+P23944+P43140); test: In vitro inhibition of specific binding of [3H]- prazosin to alpha-1 adrenergic receptor site in rat brain membranes.; type: cell membranes
T2 sequence (P15823 whole entry): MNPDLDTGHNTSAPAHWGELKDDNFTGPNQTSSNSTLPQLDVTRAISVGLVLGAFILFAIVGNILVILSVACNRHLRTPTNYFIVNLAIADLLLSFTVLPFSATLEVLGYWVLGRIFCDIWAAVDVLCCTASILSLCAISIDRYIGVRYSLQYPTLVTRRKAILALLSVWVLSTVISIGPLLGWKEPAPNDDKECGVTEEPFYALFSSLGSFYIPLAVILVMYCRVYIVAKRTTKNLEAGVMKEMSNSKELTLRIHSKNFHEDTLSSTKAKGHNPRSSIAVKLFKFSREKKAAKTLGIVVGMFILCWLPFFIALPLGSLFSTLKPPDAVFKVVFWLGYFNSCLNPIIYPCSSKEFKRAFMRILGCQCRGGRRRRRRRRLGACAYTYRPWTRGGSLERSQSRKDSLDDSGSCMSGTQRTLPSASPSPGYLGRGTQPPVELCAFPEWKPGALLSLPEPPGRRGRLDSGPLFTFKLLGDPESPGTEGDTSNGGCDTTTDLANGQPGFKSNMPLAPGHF
T2 sequence (P23944 whole entry): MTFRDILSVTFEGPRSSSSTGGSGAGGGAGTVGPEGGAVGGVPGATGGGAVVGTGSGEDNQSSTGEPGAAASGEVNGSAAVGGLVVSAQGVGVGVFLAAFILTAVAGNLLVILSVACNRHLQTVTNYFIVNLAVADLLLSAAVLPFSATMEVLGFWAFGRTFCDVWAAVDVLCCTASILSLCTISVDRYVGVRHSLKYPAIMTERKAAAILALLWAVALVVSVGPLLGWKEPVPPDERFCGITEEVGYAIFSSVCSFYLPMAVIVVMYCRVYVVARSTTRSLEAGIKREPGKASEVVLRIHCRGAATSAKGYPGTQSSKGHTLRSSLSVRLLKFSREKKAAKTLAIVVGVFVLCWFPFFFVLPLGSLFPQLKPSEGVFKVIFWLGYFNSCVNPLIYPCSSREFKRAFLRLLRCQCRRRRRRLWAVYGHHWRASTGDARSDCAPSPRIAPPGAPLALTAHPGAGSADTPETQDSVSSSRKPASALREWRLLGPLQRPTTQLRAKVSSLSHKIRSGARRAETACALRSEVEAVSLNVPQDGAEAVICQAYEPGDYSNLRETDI
T2 sequence (P43140 whole entry): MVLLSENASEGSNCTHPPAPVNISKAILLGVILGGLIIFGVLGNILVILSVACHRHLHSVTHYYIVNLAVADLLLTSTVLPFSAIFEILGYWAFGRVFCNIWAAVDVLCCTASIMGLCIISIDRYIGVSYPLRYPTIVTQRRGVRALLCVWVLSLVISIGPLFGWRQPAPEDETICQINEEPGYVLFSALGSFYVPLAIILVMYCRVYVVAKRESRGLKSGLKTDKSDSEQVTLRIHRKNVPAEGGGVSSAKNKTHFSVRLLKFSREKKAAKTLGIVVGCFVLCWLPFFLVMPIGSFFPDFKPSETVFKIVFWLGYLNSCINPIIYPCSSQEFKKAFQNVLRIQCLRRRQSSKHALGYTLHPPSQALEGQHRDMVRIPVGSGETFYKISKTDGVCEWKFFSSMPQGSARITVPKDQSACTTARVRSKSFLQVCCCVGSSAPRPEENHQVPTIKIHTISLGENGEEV

Mus musculus [6] = test: In vivo antagonism of guanabenz-induced hypothermia in mice after intraperitoneal administration at a dose of 0.63 mg/kg; type: functional; conditions: ip; in short: as §1
Mus musculus [7] = test: In vivo antagonism of guanabenz-induced hypothermia in mice after intraperitoneal administration at a dose of 10-40 mg/kg; type: functional; conditions: ip; in short: as §1
Mus musculus [8] = test: In vivo antagonism of guanabenz-induced hypothermia in mice after intraperitoneal administration at a dose of 0.04-10 mg/kg; type: functional; conditions: ip; in short: as §1
Mus musculus [9] = test: In vivo antagonism of guanabenz-induced hypothermia in mice after peroral administration at a dose of 2.5-40 mg/kg; type: functional; conditions: po
In short: (§3)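 Male NMRI mice (30-32 g), five per dose; vehicle or drug by oral gavage, guanabenz 1 mg/kg ip 35 min later. Rectal temperature by thermistor 25 min post-guanabenz; inhibition scored as temperature > 36 °C. Active range is doses giving inhibition in more than 80% of mice.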

Mus musculus [10] = test: In vivo antagonism of guanabenz-induced hypothermia in mice after intraperitoneal administration at a dose of 10 mg/kg; type: functional; conditions: ip; in short: as §1
Mus musculus [11] = test: In vivo antagonism of guanabenz-induced hypothermia in mice after intraperitoneal administration; […]; type: functional, organism-based; in short: as §1
Mus musculus [12] = test: In vivo antagonism of guanabenz-induced hypothermia in mice after peroral administration; Inactive; type: functional, organism-based
In short: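 Male NMRI mice (30-32 g), five per dose; vehicle or drug by oral gavage, guanabenz 1 mg/kg ip 35 min later. Rectal temperature by thermistor 25 min post-guanabenz; inhibition scored as temperature > 36 °C. […] Active range is doses giving inhibition in more than 80% of mice.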

Mus musculus [13] = test: In vivo antagonism of guanabenz-induced hypothermia in mice after intraperitoneal administration at a dose of 0.63-10 mg/kg; type: functional; conditions: ip; in short: as §2
Mus musculus [14] = test: In vivo antagonism of guanabenz-induced hypothermia in mice after intraperitoneal administration at a dose of 1 mg/kg; type: functional; conditions: ip; in short: as §1
Mus musculus [15] = test: In vivo antagonism of guanabenz-induced hypothermia in mice after peroral administration at a dose of 10 mg/kg; type: functional; conditions: route oral; in short: as §3

Sequence of D(2) dopamine receptor (P61169 whole entry): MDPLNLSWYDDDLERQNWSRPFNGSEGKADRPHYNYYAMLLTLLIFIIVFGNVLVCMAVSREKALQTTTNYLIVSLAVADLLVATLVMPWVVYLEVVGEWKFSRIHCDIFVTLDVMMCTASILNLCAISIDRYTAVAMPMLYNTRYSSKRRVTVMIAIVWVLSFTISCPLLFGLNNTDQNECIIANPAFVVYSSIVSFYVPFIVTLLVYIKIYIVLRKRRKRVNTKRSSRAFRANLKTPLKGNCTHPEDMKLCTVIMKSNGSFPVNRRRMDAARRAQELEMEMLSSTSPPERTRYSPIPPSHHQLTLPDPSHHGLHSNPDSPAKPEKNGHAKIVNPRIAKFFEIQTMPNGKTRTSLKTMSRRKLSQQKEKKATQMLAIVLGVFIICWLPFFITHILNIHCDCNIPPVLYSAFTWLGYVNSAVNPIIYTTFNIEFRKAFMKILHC

Structure (SMILES) | pIC50 (D(2) dopamine receptor) | IC50 [3] [nM] | IC50 [5] [nM] | also measured
O=C(NCCC1CCN(CC2COc3ccccc3O2)CC1)NCc1ccccc1 (stereo not given) |  |  |  | ED50 (Mus musculus [1]): 1.78 mg/kg
Cc1cccc(C)c1N1CCN(CCC2CCN(CC3COc4ccccc4O3)CC2)C1=O (stereo not given) | 7.10 | 1.8 | 85 | ED50 (Mus musculus [2]): 5.01 mg/kg; ED50 (Mus musculus [4]): 0.41 mg/kg
COc1ccc(NC(=O)NCCC2CCN(CC3COc4ccccc4O3)CC2)cc1 (stereo not given) |  |  |  | ED50 (Mus musculus [6]): 0.27 mg/kg
O=C1N(CCC2CCN(CC3COc4ccccc4O3)CC2)CCN1c1ccc(F)cc1 (stereo not given) |  |  |  | ED50 (Mus musculus [7]): 2.51 mg/kg
O=C(NCCC1CCN(CC2COc3ccccc3O2)CC1)c1ccccc1[N+](=O)[O-] (stereo not given) | 7.60 | 2 | 20 | 
S=C(NCCC1CCN(CC2COc3ccccc3O2)CC1)Nc1ccccc1 (stereo not given) |  |  |  | ED50 (Mus musculus [8]): 0.02 mg/kg
CCOc1cccc(OCC)c1N1CCN(CCC2CCN(CC3COc4ccccc4O3)CC2)C1=O (stereo not given) | 6.87 | 4 | 70 | ED50 (Mus musculus [9]): 0.53 mg/kg; ED50 (Mus musculus [10]): 0.89 mg/kg
O=C(NCCC1CCN(CC2COc3ccccc3O2)CC1)Nc1ccc(O)cc1 (stereo not given) |  |  |  | NA (Mus musculus [11]): inactive
O=C(NC(=S)NCCC1CCN(CC2COc3ccccc3O2)CC1)c1ccccc1 (stereo not given) |  |  |  | NA (Mus musculus [12]): inactive; NA (Mus musculus [11]): inactive
O=C1Nc2ccccc2CN1CCC1CCN(CC2COc3ccccc3O2)CC1 (stereo not given) | 7.80 | 5 | 18 | 
O=C1Nc2ccccc2CN1CC1CCN(CC2COc3ccccc3O2)CC1 (stereo not given) | 6.26 | 25 | 70 | 
O=C(NCCC1CCN(CC2COc3ccccc3O2)CC1)C(c1ccccc1)c1ccccc1 (stereo not given) |  |  |  | NA (Mus musculus [12]): inactive; NA (Mus musculus [11]): inactive
O=C(NCCC1CCN(CC2COc3ccccc3O2)CC1)Oc1ccccc1 (stereo not given) |  |  |  | NA (Mus musculus [12]): inactive; NA (Mus musculus [11]): inactive
COc1cc(OC)c(N2CCN(CCC3CCN(CC4COc5ccccc5O4)CC3)C2=O)c(OC)c1 (stereo not given) | 6.49 | 4.5 | 200 | ED50 (Mus musculus [9]): 1.07 mg/kg; ED50 (Mus musculus [4]): 0.41 mg/kg
CC(C)c1cccc(C(C)C)c1N1CCN(CCC2CCN(CC3COc4ccccc4O3)CC2)C1=O (stereo not given) | 6.32 | 36 | 180 | 
COc1ccccc1CC(=O)NCCC1CCN(CC2COc3ccccc3O2)CC1 (stereo not given) | 7.30 | 10 | 70 | 
O=C(Cc1ccccc1[N+](=O)[O-])NCCC1CCN(CC2COc3ccccc3O2)CC1 (stereo not given) | 8.74 | 1 | 11.5 | 
c1ccc2c(c1)OCC(C1=NCCN1)O2 (stereo not given) [IDAZOXAN] | < 5.00 |  |  | ED50 (Mus musculus [2]): 0.89 mg/kg; ED50 (Mus musculus [13]): 0.31 mg/kg
COC(=O)[C@@H]1[C@H]2C[C@H]3c4[nH]c5ccccc5c4CCN3C[C@@H]2CC[C@@H]1O [YOHIMBINE] | 5.95 |  |  | ED50 (Mus musculus [14]): 0.56 mg/kg; ED50 (Mus musculus [15]): 1.23 mg/kg
